# Data reported in article PMC8429223 (Biomedicine & pharmacotherapy = Biomedecine & …, 2021).
# Assays:
# MDA-MB-231 cells [1] = experiment: MTT cell viability assay, MDA-MB-231; type: cell-based, human; conditions: single agent, MDA-MB-231, MTT
# In short: (§1)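 Cells were seeded in complete medium, MDA-MB-231 at 2 x 10³ and MCF 10A at 2 x 10⁴ cells/well. After 24 h they were exposed to test compound up to 10 μM, or 0.1% DMSO, for 72 h (MDA-MB-231) or 96 h (MCF 10A). MTT (5 mg ml⁻¹) was added for 4 h at 37°C, 5% CO₂, then formazan was dissolved in DMSO with 10 min shaking and read at 540 nm. IC50 by non-linear regression; mean ± SD (n = 4).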
# primary ALL-5 cells = experiment: MTT cell viability assay, primary ALL-5; type: cell-based; conditions: Homo sapiens, ALL5, 120 h, read-out: ALL-5 IC50
# In short: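 Primary ALL-5 cells (patient bone-marrow-derived) were kept in supplemented IMDM at 1–3 x 10⁶ cells ml⁻¹ and plated at 10⁵ cells/well. They were treated 120 h with a test compound series or 0.1% DMSO. MTT (5 mg ml⁻¹) was added for 24 h at 37°C, then 10% SDS in 0.01 M HCl for a further 24 h; absorbance 540 nm. IC50 by non-linear regression; mean ± SD (n = 4).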
# MCF 10A cells = experiment: MTT cell viability assay, MCF 10A; type: cell-based; conditions: Homo sapiens, 96 h, read-out: MCF 10A IC50
# In short: as §1
# MDA-MB-231 cells [2] = experiment: Colony formation assay; type: cell-based, human
# In short: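 MDA-MB-231 cells were seeded at 1.5 x 10⁵/well and left 48 h to attach. After medium change, cells were exposed to test compound or 0.1% DMSO for 6–72 h. They were then harvested and re-plated at 250 cells/well (n=6) in compound-free medium for 13 days. Staining was 0.5% crystal violet in methanol, 40 min at RT. Colonies of ≥25 cells were counted by hand and expressed as % of vehicle; one-way ANOVA.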
# MDA-MB-231 cells [3] = experiment: Cell cycle / sub-G1 DNA analysis by flow cytometry; type: cell-based, human; conditions: 30 μM SAL, 24 h (20 μM not significant)
# [4] = system: CD44+/CD24-/low cells of MDA-MB-231 organoids; experiment: CD44/CD24 cell surface markers by flow cytometry, organoids; type: cell-based, human; conditions: 2.5 μM 1 or 0.5 μM 17, 48 h
# In short: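 MDA-MB-231 organoids were made from 20 μl droplets of 1:4 complete Mammocult:Matrigel holding 10⁴ cells each. Droplets were set 1 h at 37°C, grown static 4 days with half-medium feeds every other day, then shaken at 90 rpm. One dissected organoid per 1 ml Mammocult was treated 48 h (vehicle 0.1% DMSO), then dispersed in enzyme-free dissociation buffer with 0.2% NDA. Cells were stained with FITC-anti-CD24 (1:100) and PE-anti-CD44 (1:200) for 30 min in the dark, then PI/RNase. Viable PI-negative cells were gated against isotype control; mean ± SD (n=3).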
# [5] = system: Bak and LC3-II in MDA-MB-231 cells; experiment: Immunoblot analysis, cell monolayer; type: cell-based, human
# In short: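 Monolayers of MDA-MB-231 (2.2 x 10⁶ cells/100 mm dish) were treated 24 or 48 h with test compound or 0.1% DMSO, ± 100 μM Z-VAD-FMK. Cells were trypsin-harvested, snap-frozen and lysed in 25 mM HEPES pH 7.5, 300 mM NaCl, 0.1% Triton X-100 with protease/phosphatase inhibitors. Blots were blocked in 5% milk/TBS-T 1 h at RT, then probed overnight at 4°C: Bak and LC3B 1:1000, GAPDH 1:10000 loading control; HRP anti-rabbit 1:5000. Band intensities were normalised to GAPDH as fold of control; mean ± SD (n=3).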
# [6] = system: EMT marker mRNA in MDA-MB-231 cells; experiment: qRT-PCR analysis of EMT markers; type: cell-based, human; conditions: ½ IC50, 24 h, vs untreated controls
# In short: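 MDA-MB-231 cells (0.7–2.2 x 10⁶ per 100 mm dish) were exposed 24 h to test compound or 0.1% v/v DMSO vehicle. Cells were trypsin-released and washed in PBS before RNA work. Transcript levels were measured by qRT-PCR and calculated relative to GAPDH by the ΔΔCt method; unpaired t test with Welch's correction.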
# breast CSCs = conditions: cited from earlier work
# [7] = doses of 200–250 μg kg−1; cited from earlier work
IC50 (MDA-MB-231 cells [1]),Compound,IC50 (primary ALL-5 cells),IC50 (MCF 10A cells),inhibition of colony growth (MDA-MB-231 cells [2]; 48 h treatment at ½ IC50),inhibition of colony growth (MDA-MB-231 cells [2]; 72 h treatment at ½ IC50),sub-G1 DNA content (MDA-MB-231 cells [3]),percentage of CD44+/CD24-/low cells [4],"LC3-II (14 kDa) expression vs. untreated control ([5]; 5 x IC50 (25 μM 1, 14 μM 2, 5 μM 17), 24 h)","Bak expression vs. control ([5]; 5 x IC50, 24 h and 48 h, monolayer)",E-cadherin mRNA [6],Snail-2 mRNA [6],Vimentin mRNA [6],potency in reducing viability of breast CSCs relative to paclitaxel (breast CSCs),tolerability in cancer patients [7]
142 µM,O=C(NO)c1ccccc1 [benzhydroxamic acid],–,–,–,–,–,–,–,–,–,–,–,–,–
–,"CC[C@@H](C(=O)[C@@H](C)[C@@H](O)[C@H](C)[C@@H]1O[C@@H]([C@@H](CC)C(=O)O)CC[C@@H]1C)[C@H]1O[C@]2(C=C[C@@H](O)[C@]3(CC[C@@](C)([C@H]4CC[C@](O)(CC)[C@H](C)O4)O3)O2)[C@H](C)C[C@@H]1C [SAL (1), salinomycin]",5.8 ± 1.7 µM,0.1 ± 0.02 µM,84%,90%,statistically significant sub-G1 DNA content,"modest, but significant reduction",significant upregulation,"very modest, but statistically significant, increase",downregulated,upregulated,upregulated,~100 times,well tolerated
